Results collected from several papers.
Compare with care: the assays were run in different laboratories.
Target: Uncharacterized serine/threonine-protein kinase SBK3 (SBK3, Homo sapiens, UniProt P0C264)
Sequence (P0C264 1-359, as in one of the studies): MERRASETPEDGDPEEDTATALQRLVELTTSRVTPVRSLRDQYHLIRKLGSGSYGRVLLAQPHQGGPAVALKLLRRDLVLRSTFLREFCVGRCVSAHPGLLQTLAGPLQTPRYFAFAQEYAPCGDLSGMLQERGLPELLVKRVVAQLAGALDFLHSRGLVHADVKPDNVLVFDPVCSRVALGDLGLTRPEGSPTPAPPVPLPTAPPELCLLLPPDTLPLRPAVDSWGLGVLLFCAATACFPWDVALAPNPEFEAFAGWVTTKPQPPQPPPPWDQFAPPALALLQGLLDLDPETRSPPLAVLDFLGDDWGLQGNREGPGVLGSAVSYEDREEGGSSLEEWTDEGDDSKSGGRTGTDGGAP

Compound | test | conditions | remaining binding
O=C(c1ccc(Nc2ncc(Cl)c(-c3cc4ccccc4s3)n2)cc1)N1CCC(N2CCCC2)CC1 | binding, competition with immobilised ligand | 1 µM | 86%
COc1ccc2c(c1)O[C@H](c1ccc(OC)c(OC)c1)C[C@@H]2NC(=O)C1(c2ccc3c(c2)OC(F)(F)O3)CC1 | cell-free assay, competition with immobilised ligand | 1 µM | 100%
c1cnn2ncc(-c3ccnc(N4CCC45COC5)n3)c2c1 | binding | 1 µM | 71%
Cc1nc(Cc2cccc(C(F)(F)F)c2)sc1-c1ccc(C(N)=O)nc1 | cell-free assay, competition with immobilised ligand | 1 µM | 100%
N[C@H]1CCN(c2nccc(-c3cnn4ncccc34)n2)C1 | binding | 1 µM | 100%
O=C(NCCCN1CCOCC1)c1ccc(Nc2ncc(Cl)c(-c3ccc(Cl)s3)n2)cc1 | binding, competition with immobilised ligand | 1 µM | 79%
c1cncc(-c2cccc(Nc3nccc(NC4CCCCC4)n3)c2)c1 | binding, competition with immobilised ligand | 10 µM | 33%
Nc1ncc2c(n1)-c1c([nH]c3ccc(C#CC4CC4)cc13)CCCC2 | binding, competition with immobilised ligand | 1 µM | 100%
Cn1nc(C(=O)NCc2ccc(C(=O)O)cc2)cc1-c1ccc2[nH]ccc2c1 | cell-free assay, competition with immobilised ligand | 0.1 µM | 79%
CNC(=O)[C@@H]1CC[C@@H](n2c(-c3ccc4cnccc4c3)nc3ccc(C(=O)NCc4cccc(C(N)=O)c4)cc32)C1 | binding, competition with immobilised ligand | 1 µM | 87%
O=C(c1ccc(Nc2nccc(-c3cc4ccccc4s3)n2)cc1)N1CCC(N2CCCC2)CC1 | binding, competition with immobilised ligand | 1 µM | 88%
O=C(NCC1CCOCC1)c1n[nH]cc1NC(=O)c1c(F)cccc1F | binding, competition with immobilised ligand | 1 µM | 68%
FC(F)(F)Oc1cccc(-c2cnc3ccc(-c4ccncc4)nn23)c1 | binding, competition with immobilised ligand | 5 µM | 100%
CN(C)c1ncc(F)c(-c2cnn3ncccc23)n1 | binding | 1 µM | 74%
CO[C@@H](C)c1c(Nc2ccc([C@@H](N(C)C(=O)C3CCS(=O)(=O)CC3)C(F)(F)F)cc2)cnc2cc(Cl)nn12 | cell-free assay, competition with immobilised ligand | 1 µM | 81%
CN(C)c1nccc(-c2cnn3ncccc23)n1 | binding | 1 µM | 100%
COc1cnc(Nc2cccc(S(N)(=O)=O)c2)nc1N1CCN(c2ccccc2)C(=O)C1 | binding, competition with immobilised ligand | 1 µM | 64%
O=C(Nc1ccc(Oc2ccc(F)cc2)cc1)N1CCc2ncccc2[C@H]1c1ccc(F)cc1 | cell-free assay, competition with immobilised ligand | 1 µM | 70%
CN(c1nccc(-c2cnn3ncccc23)n1)C1CC1 | binding | 1 µM | 100%
COCCOc1nc(-c2ccc(Cl)nc2)nc2c1CN(C(=O)c1ncn3ccccc13)CC2 | cell-free assay, competition with immobilised ligand | 0.1 µM | 100%
CC1CCCN1c1nccc(-c2cnn3ncccc23)n1 (stereo not drawn) | binding | 1 µM | 100%
